Activity calls are given as the source filed them. No cut-off for these calls is given here.

This is an account of results in ChEMBL document CHEMBL3232933, “Pyrazole-5-carboxamides, novel inhibitors of receptor for advanced glycation end products (RAGE)” (Eur J Med Chem, 2014).

Data set [1] deals with T1, Advanced glycosylation end product-specific receptor (Homo sapiens, UniProt Q15109). Nature of the data set: Inhibition of biotinylated human RAGE assessed as bound amyloid beta level at 20 uM after 60 mins by ELISA relative to control. The gist of the method: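 Biotinylated human RAGE (1 µg), Aβ1-42 oligomers (aged in PBS for 24 h at 4 °C) and compound at a single fixed level were co-incubated in TBS-T with 2.5% BSA on streptavidin plates for 60 min at ambient temperature. Bound Aβ was detected with HRP-4G8, TMB and A450. % inhibition is given as mean ± SD of duplicate experiments.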
On the technique in general: ELISA stands for enzyme-linked immunosorbent assay.

The target of data set [2] is T1, Advanced glycosylation end product-specific receptor. Nature of the data set: Inhibition of biotinylated human RAGE assessed as bound amyloid beta level after 60 mins by ELISA.
Data set [3] can be described thus: Kinetic solubility of the compound in PBS at pH 7.4 by nephelometric analysis. It counts as physicochemical. The settings on record: read-out: Kinetic_solubility. The gist of the method:
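Kinetic solubility was measured on the HCl salt, added from a DMSO stock, in triplicate experiments.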

Data set [4] is described as follows: AUC in Sprague-Dawley rat at 2 mg/kg, iv. In kind it is ADME, organism-based. The settings on record: plasma. Details: dose 2 mg/kg, route intravenous.
Data set [5] deals with Mus musculus. The experiment in a line: Antialzheimer activity in ICR mouse injected with human amyloid beta (1 to 42) assessed as reduction of human amyloid beta (1 to 42) level in brain at 25 mg/kg, ip administered 20 mins prior to human amyloid beta (1 to 42) injection measured after 30 mins relative to control. It counts as functional. More on the design: scale not given: the % may be the effect or the level left. The settings on record: route intraperitoneal. In a few lines:
(§1)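 Male ICR mice, 3 months old (25 g, n = 4), got one i.p. dose of 25 mg/kg or vehicle. After 20 min, human Aβ1-42 in PBS was injected into the tail vein and circulated for 30 min. Human Aβ was then measured in brain extracts and plasma. Values are means ± SD.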

Data set [6] relates to Mus musculus. Nature of the data set: Antialzheimer activity in ICR mouse injected with human amyloid beta (1 to 42) assessed as increase in human amyloid beta (1 to 42) level in plasma at 25 mg/kg, ip administered 20 mins prior to human amyloid beta (1 to 42) injection measured after 30 mins relative to control. In kind it is functional. The following applies: route intraperitoneal. In a few lines: as §1

T1 sequence (Q15109 whole entry): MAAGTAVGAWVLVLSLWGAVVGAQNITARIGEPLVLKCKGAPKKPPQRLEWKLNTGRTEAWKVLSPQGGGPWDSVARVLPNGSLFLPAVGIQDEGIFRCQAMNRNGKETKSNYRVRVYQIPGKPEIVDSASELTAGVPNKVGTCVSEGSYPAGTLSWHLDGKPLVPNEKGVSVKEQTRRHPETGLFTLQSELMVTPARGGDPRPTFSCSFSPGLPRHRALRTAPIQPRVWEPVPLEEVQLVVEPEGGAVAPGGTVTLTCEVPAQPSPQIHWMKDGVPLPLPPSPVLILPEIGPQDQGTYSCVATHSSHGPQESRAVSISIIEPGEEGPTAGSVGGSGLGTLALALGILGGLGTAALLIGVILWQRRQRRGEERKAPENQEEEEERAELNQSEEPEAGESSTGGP

`CCN(CC)CCCOc1ccc(NC(=O)c2cc(-c3ccc(OC)cc3)nn2C)cc1`: in data set [1], the inhibition amounted to 20.5%.

Turning to `CCCCOc1cc(OCCCN(CC)CC)ccc1NC(=O)c1cc(-c2ccc(Oc3ccccc3)cc2)nn1C`, in data set [1], the inhibition is 77%. Besides, the IC50 in data set [2] was determined as 5.4 µM.

Regarding `CCCCOc1cc(OCCCN(CC)CC)ccc1NC(=O)c1cc(-c2ccc(Oc3ccccc3F)cc2)nn1C`, the inhibition in data set [1] came out at 29.5%. On the same count and under the same terms, the result for `CCCCOc1cc(OCCCN(CC)CC)ccc1NC(=O)c1cc(-c2ccc(Oc3ccc(Cl)cc3)cc2)nn1CCC` reads 44.6%; that for `CCCCn1nc(-c2ccc(Oc3ccc(Cl)cc3)cc2)cc1C(=O)Nc1ccc(OCCCN(CC)CC)cc1`, 41.4%. The same measure, in the same setting: the value for `CCN(CC)CCCOc1ccc(NC(=O)c2cc(-c3ccc(Oc4ccc(Cl)cc4)cc3)nn2C)cc1` was 33.8%; that for `CCCCOc1cc(OCCCN(CC)CC)ccc1NC(=O)c1cc(-c2ccc(Oc3ccc(C(C)(C)C)cc3)cc2)nn1C` was “inactive”. Take `CCCCOc1cc(OCCCN(CC)CC)ccc1NC(=O)c1cc(-c2ccc(Oc3ccc(C(F)(F)F)cc3)cc2)nn1C`: in data set [1], the inhibition amounted to 83.1%. The IC50 in data set [2] stood at 1.9 µM. In the case of `CCCCOc1cc(OCCCN(CC)CC)ccc1NC(=O)c1cc(-c2ccc(Oc3ccc(F)cc3)cc2)nn1C.Cl`, in data set [3], the solubility kinetic came to 80.3 µM. Consider `CCCCOc1cc(OCCCN(CC)CC)ccc1NC(=O)c1cc(-c2ccc(Oc3ccc(Cl)cc3)cc2)nn1C`, for which the inhibition in data set [1] was found to be 49.7%.

In turn, `CCN(CC)CCOc1cccc(Nc2nc(-c3ccc(Cl)cc3)cc(-c3ccc(Cl)cc3)n2)c1` registered an area under the curve (AUC) in data set [4] of 10600 ng·h/mL. On to `CCCCOc1cc(OCCCN(CC)CC)ccc1NC(=O)c1cc(-c2ccc(Oc3ccc(Cl)cc3)cc2)no1`, for which, in data set [1], the inhibition came to 32.1%.

For the molecule `CCN(CC)CCOc1cccc(Nc2nc(-c3ccc(Cl)cc3)cc(-c3ccc(Cl)cc3)n2)c1.Cl`, in data set [3], the solubility kinetic is 16.5 µM.

As for `CCCCOc1cc(OCCCN(CC)CC)ccc1NC(=O)c1cc(-c2ccc(Oc3ccc(Cl)cc3)cc2)n(CCCC)n1`, the inhibition in data set [1] stood at 36%. On the same count and under the same terms, the result for `CCCCOc1cc(OCCCN(CC)CC)ccc1NC(=O)c1cc(-c2ccc(Oc3ccc(Cl)cc3)cc2)nn1CC` reads 44.7%; that for `CCCCOc1cc(OCCCN(CC)CC)ccc1NC(=O)c1cc(-c2ccc(Oc3ccc(Cl)cc3)cc2)n[nH]1`, “inactive”. `CCCCOc1cc(OCCCN(CC)CC)ccc1NC(=O)c1cc(-c2ccc(OC3CCCCC3)cc2)nn1C`: the inhibition in data set [1] was found to be 76%. For the same molecule, the half-maximal inhibitory concentration (IC50) in data set [2] was 2.5 µM. Take `CCN(CC)CCOc1ccc(NC(=O)c2cc(-c3ccc(Oc4ccc(Cl)cc4)cc3)nn2C)cc1`: the inhibition in data set [1] was found to be 27%. Consider `CCCCOc1cc(OCCCN(CC)CC)ccc1NC(=O)c1cc(-c2ccc(Oc3ccc(OC)c(F)c3)cc2)nn1C`, for which the inhibition in data set [1] stood at 34.1%. Consider `CCCCOc1cc(OCCCN(CC)CC)ccc1NC(=O)c1cc(-c2ccc(Oc3ccc(OC)c(Cl)c3)cc2)nn1C`, for which the inhibition in data set [1] worked out at 36.5%. Also, the IC50 in data set [2] is 5.3 µM. For the molecule `CCCCOc1cc(OCCCN(CC)CC)ccc1NC(=O)c1cc(-c2ccc(Oc3ccc(F)cc3)cc2)nn1C` [listing 1 of 2 here], the inhibition in data set [1] was 79.3%. Still for that read-out and setting: the result for `CCCCOc1cc(OCCCN(CC)CC)ccc1NC(=O)c1cc(-c2ccc(Oc3ccc(Cl)cc3)cc2)n(CCC)n1` reads 45.7%.

As for `CCCCOc1cc(OCCCN(CC)CC)ccc1NC(=O)c1cc(-c2ccc(Oc3ccc(Cl)cc3)cc2)nn1CCCC`, the inhibition result in data set [1] was “inactive”. Same read-out and setting: the result for `CCCCOc1cc(OCCCN(CC)CC)ccc1NC(=O)c1cc(-c2ccc(OC)cc2)n[nH]1` reads “inactive”.

With `CCCCOc1cc(OCCCN(CC)CC)ccc1NC(=O)c1cc(-c2ccc(Oc3ccc(OC)cc3)cc2)nn1C`, the inhibition in data set [1] worked out at 74.2%. In addition, in data set [2], the IC50 came to 7.8 µM.

`CCCCOc1cc(OCCCN(CC)CC)ccc1NC(=O)c1cc(-c2ccc(Oc3ccc(F)cc3)cc2)nn1C` [listing 2 of 2 here]: the Activity with Mus musculus [5] was determined as 37.86%; with Mus musculus [6], 4.01%. The AUC in data set [4] was determined as 8560 ng·h/mL. As to `CCN(CC)CCOc1ccc(NC(=O)c2cc(-c3ccc(OC)cc3)nn2C)cc1`, the inhibition in data set [1] was 20.5%.

`CCCCOc1cc(OCCCN(CC)CC)ccc1NC(=O)c1cc(-c2ccc(Oc3ccccn3)cc2)nn1C`: in data set [1], the inhibition worked out at 52.6%. The IC50 in data set [2] stood at 18.9 µM. In the case of `CCCCOc1cc(OCCCN(CC)CC)ccc1NC(=O)c1cc(-c2ccc(Oc3cccc(F)c3)cc2)nn1C`, in data set [1], the inhibition worked out at 37%. Still for that read-out and setting: the value for `CCCCOc1cc(OCCCN(CC)CC)ccc1NC(=O)c1cc(-c2ccc(OC)cc2)nn1C` was 32.4%. Same read-out and setting: the result for `CCCCOc1cc(OCCCN(CC)CC)ccc1NC(=O)c1cc(-c2ccc(Oc3ccc(F)c(F)c3)cc2)nn1C` reads 19.9%.

Usually inhibition stands for the drop in the measured response relative to a control, in per cent. Usually IC50 stands for the concentration at which inhibition is half-maximal. The term AUC denotes the area under the concentration-time curve, a measure of exposure.
